Laboratory results taken from ChEMBL document CHEMBL1629601, “In vitro susceptibility of field isolates of Leishmania donovani to Miltefosine and amphotericin B: correlation with sodium antimony gluconate susceptibility and implications for treatment in areas of endemicity” (2009).
In brackets after ≈: the same amount, converted by molar mass.

Experiments:
Assay type in all cases: functional
Leishmania donovani [1] = assay: Decrease in LdRoS3 gene expression in Leishmania donovani K80 by RT-PCR method
Summary of the method: (§1)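 VL field isolates of L. donovani. Transcript levels of LdMT or LdRos3 were measured by real-time RT-PCR with SYBR green and analysed by the 2−ΔΔCt method. The expression index is the ratio of gene expression to that of the standard L. donovani strain LdAG83, and a decrease is relative to LdAG83. Values are means of three independent experiments.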

Leishmania donovani [2] = assay: Decrease in LdMT gene expression in Leishmania donovani K111 by RT-PCR method
Summary of the method: (§2)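 LdMT transcript levels were measured by real-time RT-PCR with SYBR green and analysed by the 2−ΔΔCt method. They are expressed as an expression index, the ratio relative to reference strain LdAG83, and are the mean of three independent experiments.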

Leishmania donovani [3] = assay: Decrease in LdRoS3 gene expression in Leishmania donovani K111 by RT-PCR method; summary of the method: as §1
Leishmania donovani [4] = assay: Decrease in LdMT gene expression in Leishmania donovani K132 by RT-PCR method; summary of the method: as §2
Leishmania donovani [5] = assay: Decrease in LdRoS3 gene expression in Leishmania donovani K132 by RT-PCR method; summary of the method: as §1
Leishmania donovani [6] = assay: Decrease in LdMT gene expression in Leishmania donovani K133 by RT-PCR method; summary of the method: as §2
Leishmania donovani [7] = assay: Decrease in LdRoS3 gene expression in Leishmania donovani K133 by RT-PCR method; summary of the method: as §1
Leishmania donovani [8] = assay: Decrease in LdMT gene expression in Leishmania donovani K135 by RT-PCR method; summary of the method: as §2
Leishmania donovani [9] = assay: Decrease in LdRoS3 gene expression in Leishmania donovani K135 by RT-PCR method; summary of the method: as §1
Leishmania donovani [10] = assay: Decrease in LdMT gene expression in Leishmania donovani K216 by RT-PCR method; summary of the method: as §1
Leishmania donovani [11] = assay: Decrease in LdMT gene expression in Leishmania donovani K80 by RT-PCR method; summary of the method: as §1
Leishmania donovani [12] = assay: Decrease in LdRoS3 gene expression in Leishmania donovani K216 by RT-PCR method; summary of the method: as §1
Leishmania donovani [13] = assay: Decrease in LdMT gene expression in Leishmania donovani K435 by RT-PCR method; summary of the method: as §1
Leishmania donovani [14] = assay: Decrease in LdRoS3 gene expression in Leishmania donovani K435 by RT-PCR method; summary of the method: as §1
Leishmania donovani [15] = assay: Decrease in LdMT gene expression in Leishmania donovani K59M20 by RT-PCR method
Summary of the method: (§3)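 MIL-resistant M20 parasites were generated by raising the MIL concentration stepwise up to 20 μg/ml. LdMT or LdRos3 expression was quantified by real-time RT-PCR (SYBR green, 2−ΔΔCt method) and reported as an expression index, the ratio to the standard strain LdAG83. A decrease is relative to LdAG83. Values are means of three independent experiments.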

Leishmania donovani [16] = assay: Decrease in LdRoS3 gene expression in Leishmania donovani K59M20 by RT-PCR method; summary of the method: as §3
Leishmania donovani [17] = assay: Decrease in LdMT gene expression in Leishmania donovani K417M20 by RT-PCR method; summary of the method: as §3
Leishmania donovani [18] = assay: Decrease in LdRoS3 gene expression in Leishmania donovani K417M20 by RT-PCR method; summary of the method: as §3
Leishmania donovani [19] = assay: Antimicrobial activity against Leishmania donovani K417M20 amastigote; conditions: read-out: ED50 (the source's name)
Leishmania donovani [20] = assay: Antimicrobial activity against Leishmania donovani K417M20 promastigote; conditions: read-out: ED50 (the source's name)
Leishmania donovani [21] = assay: Antimicrobial activity against Leishmania donovani K133 promastigote; conditions: read-out: ED50 (the source's name)
Leishmania donovani [22] = assay: Antimicrobial activity against Leishmania donovani K135 amastigote; conditions: read-out: ED50 (the source's name)
Leishmania donovani [23] = assay: Antimicrobial activity against Leishmania donovani K498 promastigote; conditions: read-out: ED50 (the source's name)
Leishmania donovani [24] = assay: Antimicrobial activity against Leishmania donovani K498 amastigote; conditions: read-out: ED50 (the source's name)
Leishmania donovani [25] = assay: Antimicrobial activity against Leishmania donovani K481 amastigote; conditions: read-out: ED50 (the source's name)
Leishmania donovani [26] = assay: Antimicrobial activity against Leishmania donovani K481 promastigote; conditions: read-out: ED50 (the source's name)
Leishmania donovani [27] = assay: Antimicrobial activity against Leishmania donovani K439 promastigote; conditions: read-out: ED50 (the source's name)
Leishmania donovani [28] = assay: Antimicrobial activity against Leishmania donovani K439 amastigote; conditions: read-out: ED50 (the source's name)
Leishmania donovani [29] = assay: Antimicrobial activity against Leishmania donovani K429 promastigote; conditions: read-out: ED50 (the source's name)
Leishmania donovani [30] = assay: Antimicrobial activity against Leishmania donovani K429 amastigote; conditions: read-out: ED50 (the source's name)
Leishmania donovani [31] = assay: Antimicrobial activity against Leishmania donovani K417 amastigote; conditions: read-out: ED50 (the source's name)
Leishmania donovani [32] = assay: Antimicrobial activity against Leishmania donovani K417 promastigote; conditions: read-out: ED50 (the source's name)
Leishmania donovani [33] = assay: Antimicrobial activity against Leishmania donovani K251 promastigote; conditions: read-out: ED50 (the source's name)
Leishmania donovani [34] = assay: Antimicrobial activity against Leishmania donovani K192 promastigote; conditions: read-out: ED50 (the source's name)
Leishmania donovani [35] = assay: Antimicrobial activity against Leishmania donovani K251 amastigote; conditions: read-out: ED50 (the source's name)
Leishmania donovani [36] = assay: Antimicrobial activity against Leishmania donovani K192 amastigote; conditions: read-out: ED50 (the source's name)
Leishmania donovani [37] = assay: Antimicrobial activity against Leishmania donovani K149 promastigote; conditions: read-out: ED50 (the source's name)
Leishmania donovani [38] = assay: Antimicrobial activity against Leishmania donovani K131 promastigote; conditions: read-out: ED50 (the source's name)
Leishmania donovani [39] = assay: Antimicrobial activity against Leishmania donovani K149 amastigote; conditions: read-out: ED50 (the source's name)
Leishmania donovani [40] = assay: Antimicrobial activity against Leishmania donovani K59 promastigote; conditions: read-out: ED50 (the source's name)
Leishmania donovani [41] = assay: Antimicrobial activity against Leishmania donovani K131 amastigote; conditions: read-out: ED50 (the source's name)

- EC50 (Leishmania donovani [19]): > 15 µg/mL
- EC50 (Leishmania donovani [20]): > 15 µg/mL
- EC50 (Leishmania donovani [21]): 0.83 µg/mL (≈ 2.04 µM)
- EC50 (Leishmania donovani [22]): 0.72 µg/mL (≈ 1.77 µM)
- EC50 (Leishmania donovani [23]): 1.32 µg/mL (≈ 3.24 µM)
- EC50 (Leishmania donovani [24]): 1.65 µg/mL (≈ 4.05 µM)
- EC50 (Leishmania donovani [25]): 2.32 µg/mL (≈ 5.69 µM)
- EC50 (Leishmania donovani [26]): 1.9 µg/mL (≈ 4.66 µM)
- EC50 (Leishmania donovani [27]): 0.87 µg/mL (≈ 2.13 µM)
- EC50 (Leishmania donovani [28]): 1.07 µg/mL (≈ 2.63 µM)
- EC50 (Leishmania donovani [29]): 1.26 µg/mL (≈ 3.09 µM)
- EC50 (Leishmania donovani [30]): 1.24 µg/mL (≈ 3.04 µM)
- EC50 (Leishmania donovani [31]): 1.9 µg/mL (≈ 4.66 µM)
- EC50 (Leishmania donovani [32]): 1.72 µg/mL (≈ 4.22 µM)
- EC50 (Leishmania donovani [33]): 0.4 µg/mL (≈ 0.981 µM)
- EC50 (Leishmania donovani [34]): 1.91 µg/mL (≈ 4.69 µM)
- EC50 (Leishmania donovani [35]): 1.59 µg/mL (≈ 3.9 µM)
- EC50 (Leishmania donovani [36]): 1.99 µg/mL (≈ 4.88 µM)
- EC50 (Leishmania donovani [37]): 1.56 µg/mL (≈ 3.83 µM)
- EC50 (Leishmania donovani [38]): 0.63 µg/mL (≈ 1.55 µM)
- EC50 (Leishmania donovani [39]): 1.57 µg/mL (≈ 3.85 µM)
- EC50 (Leishmania donovani [40]): 1.19 µg/mL (≈ 2.92 µM)
- EC50 (Leishmania donovani [41]): 0.51 µg/mL (≈ 1.25 µM)
Compound: CCCCCCCCCCCCCCCCOP(=O)([O-])OCC[N+](C)(C)C [MILTEFOSINE]
- fold change (FC) (Leishmania donovani [1]): 1.71
- fold change (FC) (Leishmania donovani [2]): 3.4
- fold change (FC) (Leishmania donovani [3]): 5.26
- fold change (FC) (Leishmania donovani [4]): 5.5
- fold change (FC) (Leishmania donovani [5]): 55.55
- fold change (FC) (Leishmania donovani [6]): 1.5
- fold change (FC) (Leishmania donovani [7]): 4.52
- fold change (FC) (Leishmania donovani [8]): 2.86
- fold change (FC) (Leishmania donovani [9]): 1.67
- fold change (FC) (Leishmania donovani [10]): 1.4
- fold change (FC) (Leishmania donovani [11]): 1.24
- fold change (FC) (Leishmania donovani [12]): 9.43
- fold change (FC) (Leishmania donovani [13]): 2.67
- fold change (FC) (Leishmania donovani [14]): 4.76
- fold change (FC) (Leishmania donovani [15]): 13.33
- fold change (FC) (Leishmania donovani [16]): 100
- fold change (FC) (Leishmania donovani [17]): 11.3
- fold change (FC) (Leishmania donovani [18]): 100
